# Measurements from ChEMBL document CHEMBL4433221, “Novel Sustainable-by-Design HDAC Inhibitors for the Treatment of Alzheimer's Disease” (ACS Med Chem Lett, 2019).
# Active and inactive are the calls of the source. No cut-off for these calls is given here.
# Key:
# [1] = Permeability of the compound at pH 7.4 PBS buffer at 100 uM measured upto 6 hrs by PAMPA-BBB assay
# [2] = Neurotoxicity against rat CGN cells assessed as cell viability at 25 uM incubated for 24 hrs by MTT assay; type: toxicity, cell-based; details: read-out: Activity
# Procedure, shortened: (§1)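 Primary rat cerebellar granule neuron cultures were exposed for 24 h to 5, 25 or 50 μM. Viability was measured by MTT and expressed as percentage of untreated controls, as mean ± SE of at least three experiments, each run in triplicate.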
# [3] = Neurotoxicity against rat CGN cells assessed as cell viability at 50 uM incubated for 24 hrs by MTT assay; type: toxicity, cell-based; details: read-out: Activity; procedure, shortened: as §1
# N9 [4] = experiment: Immunomodulatory activity in mouse N9 cells assessed as reduction in LPS-induced iNOS expression at 5 to 25 uM incubated for 24 hrs by Western blot analysis; type: functional, cell-based
# Procedure, shortened: (§2)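 N9 mouse microglial cells stimulated with LPS (100 ng/mL) and treated at 5 and 25 μM. iNOS and MRC1 levels were read by Western blot with GAPDH as loading control. Densitometry is expressed as percentage of LPS-only cells, as mean ± SE of three independent experiments.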
# N9 [5] = experiment: Immunomodulatory activity in mouse N9 cells assessed as increase in LPS-induced MRC1 expression at 5 to 25 uM incubated for 24 hrs by Western blot analysis; type: functional, cell-based; procedure, shortened: as §2
# Rattus norvegicus = species: Rattus norvegicus; experiment: Neuroprotective activity against low serum/K+ deprivation-induced toxicity in rat CGN cells assessed as increase in cell viability at 5 to 25 uM pre-treated for 6 hrs followed by 24 hrs co-treatment with serum/K+ starvation and measured after 24 hrs by MTT assay; type: functional, cell-based
# Procedure, shortened: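 Primary rat cerebellar granule neurons were pretreated for 6 h, then cotreated for 24 h under low-serum and K+ deprivation to induce death. Viability was compared with control and deprivation-only conditions, with tacrine as reference compound.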
# Histone deacetylase 1 = Histone deacetylase 1 (Homo sapiens, UniProt Q13547); experiment: Inhibition of human recombinant HDAC1 at 10 uM using ZMAL (Z-(Ac)Lys-AMC fluorogenic substrate incubated for 90 mins by fluorescence method
# [6] = molecular target: T1, Protein deacetylase HDAC6 (Homo sapiens) (UniProt Q9UBN7); experiment: Inhibition of human recombinant HDAC6 at 10 uM using ZMAL (Z-(Ac)Lys-AMC fluorogenic substrate incubated for 90 mins by fluorescence method
# T1 sequence (whole entry): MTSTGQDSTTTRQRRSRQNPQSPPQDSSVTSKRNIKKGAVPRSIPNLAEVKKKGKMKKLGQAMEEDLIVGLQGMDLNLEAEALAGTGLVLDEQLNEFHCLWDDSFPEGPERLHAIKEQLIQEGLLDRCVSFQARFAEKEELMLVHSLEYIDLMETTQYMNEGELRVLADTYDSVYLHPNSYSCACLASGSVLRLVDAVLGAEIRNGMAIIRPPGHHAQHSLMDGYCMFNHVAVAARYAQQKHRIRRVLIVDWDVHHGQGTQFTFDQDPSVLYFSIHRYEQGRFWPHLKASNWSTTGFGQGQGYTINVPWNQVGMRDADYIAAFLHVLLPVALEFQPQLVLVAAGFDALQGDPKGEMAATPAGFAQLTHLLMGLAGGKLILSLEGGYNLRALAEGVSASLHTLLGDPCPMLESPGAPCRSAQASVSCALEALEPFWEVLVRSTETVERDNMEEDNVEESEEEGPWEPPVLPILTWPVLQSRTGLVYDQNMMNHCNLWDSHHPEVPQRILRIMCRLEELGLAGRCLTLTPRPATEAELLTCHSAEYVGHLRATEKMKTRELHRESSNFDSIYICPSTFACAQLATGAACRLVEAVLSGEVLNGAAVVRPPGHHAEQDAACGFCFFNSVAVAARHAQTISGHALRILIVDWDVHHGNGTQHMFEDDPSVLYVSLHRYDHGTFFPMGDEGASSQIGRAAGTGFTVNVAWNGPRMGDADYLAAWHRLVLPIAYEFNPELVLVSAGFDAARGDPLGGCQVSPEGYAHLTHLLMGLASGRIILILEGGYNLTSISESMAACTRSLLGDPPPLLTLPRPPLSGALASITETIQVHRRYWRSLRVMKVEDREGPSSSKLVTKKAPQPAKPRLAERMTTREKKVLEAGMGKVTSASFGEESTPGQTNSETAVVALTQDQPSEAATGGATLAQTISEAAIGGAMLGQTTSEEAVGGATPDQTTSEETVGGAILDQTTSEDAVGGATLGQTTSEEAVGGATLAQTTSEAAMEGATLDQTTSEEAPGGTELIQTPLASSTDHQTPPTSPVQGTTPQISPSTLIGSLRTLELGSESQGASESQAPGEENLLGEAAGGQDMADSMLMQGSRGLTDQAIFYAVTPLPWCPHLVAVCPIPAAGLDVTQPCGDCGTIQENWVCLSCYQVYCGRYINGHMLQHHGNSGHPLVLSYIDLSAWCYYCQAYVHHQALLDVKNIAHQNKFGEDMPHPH
# Sequence of Histone deacetylase 1 (Q13547 whole entry): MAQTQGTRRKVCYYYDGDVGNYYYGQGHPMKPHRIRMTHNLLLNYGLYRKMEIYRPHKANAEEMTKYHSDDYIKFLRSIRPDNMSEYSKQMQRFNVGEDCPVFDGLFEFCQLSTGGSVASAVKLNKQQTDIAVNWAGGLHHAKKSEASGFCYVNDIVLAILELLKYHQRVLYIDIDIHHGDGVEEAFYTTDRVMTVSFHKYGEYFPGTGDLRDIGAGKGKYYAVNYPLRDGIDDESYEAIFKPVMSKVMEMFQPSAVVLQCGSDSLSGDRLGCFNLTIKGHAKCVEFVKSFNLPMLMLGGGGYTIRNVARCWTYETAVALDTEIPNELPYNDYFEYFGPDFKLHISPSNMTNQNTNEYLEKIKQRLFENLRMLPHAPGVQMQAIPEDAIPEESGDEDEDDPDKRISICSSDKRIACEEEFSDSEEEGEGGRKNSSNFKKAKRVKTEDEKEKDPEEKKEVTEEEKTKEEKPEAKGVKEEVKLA
compound,measurement,setting,value
CN(C)CCCN1c2ccccc2Sc2ccc(Cl)cc21 [CHLORPROMAZINE],"Papp at 6 h, 100 µM",[1],5.1 ×10⁻⁶ cm/s
O=C(CCCCCCC(=O)Nc1ccccc1)NO [VORINOSTAT],"viability at 24 h, 25 µM",[2],70%
same,"viability at 24 h, 50 µM",[3],52%
same,Activity,N9 [4],Active
same,Activity,N9 [5],inactive
same,Activity,Rattus norvegicus,inactive
Nc1c2c(nc3ccccc13)CCCC2 [TACRINE],"Papp at 6 h, 100 µM",[1],3.75 ×10⁻⁶ cm/s
CCCCCCCCCCCCCCCc1cccc(O)c1,"Papp at 6 h, 100 µM",[1],3.1 ×10⁻⁶ cm/s
CO/N=C(\C(=O)N[C@@H]1C(=O)N2C(C(=O)O)=C(COC(N)=O)CS[C@H]12)c1ccco1 [CEFUROXIME],"Papp at 6 h, 100 µM",[1],2.7 ×10⁻⁶ cm/s
COc1cccc(CCCCCCCC(=O)O)c1,inhibition,Histone deacetylase 1,< 15%
same,inhibition,[6],< 15%
